Assay results published in PMC6404779 (Nature medicine, 2018).

What was measured:
[1] = system: BRAF V600E monomers (SK-MEL-239); experiment: p-ERK Western blot, 1 hr drug treatment; type: cell-based; conditions: p-ERK/total ERK by densitometry, calculated from the curves in Figure 1
Summary of the method: (§1)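 SK-MEL-239 and SK-MEL-239 C4 cells (DMEM, glutamine, antibiotics, 10% FBS) were exposed 1 hr to 0–30,000 nM test compound (0,10,30,100,300,1000,3000,10,000, 30,000 nM). Whole-cell lysates were Western blotted, and p-ERK/total ERK was quantified by densitometry and normalized to untreated cells. IC75 is the concentration giving 75% inhibition on the response curve; 4 independent repeats, mean±s.d.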

[2] = system: p61 BRAF V600E homodimers (SK-MEL-239 C4); experiment: p-ERK Western blot, 1 hr drug treatment; type: cell-based
Summary of the method: as §1

[3] = system: NRAS Q61R activation of WT RAF dimers (SK-MEL-2); experiment: p-ERK Western blot, 1 hr drug treatment; type: cell-based; conditions: Homo sapiens, SK-MEL-2, read-out: IC50 for p-ERK in SK-MEL-2 cells
Summary of the method: (§2)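 SK-MEL-2 (RPMI, 10% FBS) or primary keratinocytes (Dermal Cell Basal Medium + keratinocyte growth kit) were exposed 1 hr to 0–30,000 nM compound (nine points, 10 to 30,000 nM). Lysates were Western blotted, and p-ERK/total ERK was quantified by densitometry and normalized to untreated cells. IC50 is the concentration giving 50% inhibition on the response curve; n=4, mean±s.d.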

[4] = system: WT RAS/RAF (primary keratinocytes); experiment: p-ERK Western blot, 1 hr drug treatment; type: cell-based; conditions: Keratinocyte, read-out: IC50 for p-ERK in keratinocytes
Summary of the method: as §2

[5] = target: RAS-dependent full length BRAF/BRAF dimers (Homo sapiens, UniProt P15056); experiment: RAF dimer immunoprecipitation in 293H; type: cell-based
BRAF/CRAF dimers = BRAF/CRAF dimers (Homo sapiens, UniProt P04049); experiment: RAF dimer immunoprecipitation in 293H; type: cell-based
Chain of BRAF/CRAF dimers (P04049 whole entry): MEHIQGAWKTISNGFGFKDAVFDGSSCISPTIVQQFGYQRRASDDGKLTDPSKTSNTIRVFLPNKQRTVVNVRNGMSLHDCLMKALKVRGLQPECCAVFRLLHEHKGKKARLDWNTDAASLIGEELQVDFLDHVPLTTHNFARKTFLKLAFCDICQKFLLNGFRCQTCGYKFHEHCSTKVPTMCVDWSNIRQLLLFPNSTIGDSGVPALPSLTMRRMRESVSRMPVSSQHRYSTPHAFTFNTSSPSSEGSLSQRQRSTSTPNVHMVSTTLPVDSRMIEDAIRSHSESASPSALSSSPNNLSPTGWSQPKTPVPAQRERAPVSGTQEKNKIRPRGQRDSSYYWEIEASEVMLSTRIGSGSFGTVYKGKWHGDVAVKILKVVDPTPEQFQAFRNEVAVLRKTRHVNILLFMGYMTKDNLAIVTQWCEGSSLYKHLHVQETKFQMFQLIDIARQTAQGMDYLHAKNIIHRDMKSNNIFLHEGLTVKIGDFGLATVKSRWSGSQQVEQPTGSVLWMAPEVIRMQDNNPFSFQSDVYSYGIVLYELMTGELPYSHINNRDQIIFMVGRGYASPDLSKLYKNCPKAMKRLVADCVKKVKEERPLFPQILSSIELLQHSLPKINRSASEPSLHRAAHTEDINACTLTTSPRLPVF
Summary of the method: (§3)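 293H cells with inducible NRAS Q61K co-expressed V5- and FLAG-tagged pairs: BRAF/BRAF, p61 BRAF/p61 BRAF, CRAF-V5/BRAF-FLAG, catC-V5/p61 BRAF-FLAG, CRAF/CRAF or catC/catC. Cells were exposed 1 hr to increasing test compound concentrations, and lysates were immunoprecipitated with anti-V5 agarose. Blots were probed with anti-V5/anti-FLAG. Pulled-down tagged proteins were quantified by densitometry, normalized to untreated cells and plotted as response curves; 3 independent repeats.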

[6] = target: RAS-independent BRAF dimers (p61 BRAF) (Homo sapiens, UniProt P15056); experiment: RAF dimer immunoprecipitation in 293H; type: cell-based; conditions: read-out: IC50 for decrease of dimer levels, p61 BRAF; 1hr; IP/Western blot
Summary of the method: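 293H cells carried doxycycline-inducible NRAS Q61K introduced by retrovirus. They were transfected with Lipofectamine 2000 (DNA:reagent 1:3) to co-express V5- and FLAG-tagged full-length BRAF or p61 BRAF pairs. Cells were exposed to increasing test-compound doses for 1 hr, then lysed, and lysates were immunoprecipitated with anti-V5 agarose (1:200). Blots were probed with anti-V5 and anti-FLAG. Pulled-down FLAG and V5 proteins were quantified by densitometry and normalised to untreated cells.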

[7] = target: RAS-dependent full length CRAF dimers (Homo sapiens, UniProt P04049); experiment: RAF dimer immunoprecipitation in 293H; type: cell-based; conditions: concentrations as high as 10uM
Chain of RAS-dependent full length CRAF dimers (P04049 whole entry): as above
Chain of RAS-dependent full length CRAF dimers (P04049 whole entry): as above
Summary of the method: as §3

[8] = system: RAS-independent truncated CRAF (Cat C) homodimers; experiment: RAF dimer immunoprecipitation in 293H; type: cell-based; conditions: concentrations as high as 10uM
Summary of the method: as §3

[9] = system: RAS-dependent ARAF homo-or heterodimers; experiment: RAF dimer immunoprecipitation in 293H; type: cell-based; conditions: 1hr
[10] = system: Class 2 BRAF mutant homodimers; experiment: RAF dimer immunoprecipitation in 293H cells; type: cell-based; conditions: 1hr, increasing doses
[11] = system: Class 3 BRAF mutant heterodimers; experiment: RAF dimer immunoprecipitation in 293H cells; type: cell-based; conditions: 1hr, increasing doses
p61 BRAF V600E dimers = experiment: ERK signaling in SKBR3 cells ectopically expressing RAF proteins; type: cell-based; conditions: 1hr
Summary of the method: (§4)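 SKBR3 cells (DMEM/F12 + 10% FBS) were transfected the day after seeding (Lipofectamine 2000, DNA:lipid 1:3) with plasmids for the indicated RAF proteins or empty pcDNA3. After 24 h, RAF-transfected cells got 1 uM lapatinib to suppress endogenous RAF activity; vector cells got DMSO. Test compound was then added at increasing doses for 1 hr. Protein expression and phosphorylation were read by Western blot; 3–4 independent repeats.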

p61 WT BRAF dimers = experiment: as above; type: cell-based; conditions: 1hr
Summary of the method: as §4

BRAF V600E monomers = experiment: as above; type: cell-based; conditions: 1hr
Summary of the method: as §4

[12] = system: activated CRAF homodimers; experiment: as above; type: cell-based; conditions: 1hr
Summary of the method: as §4

[13] = system: HeLa cells (WT RAS and RAF) with BRAF overexpression; experiment: ERK signaling in HeLa cells stably expressing RAF; type: cell-based; conditions: 1hr
[14] = system: HeLa cells (WT RAS and RAF) with CRAF overexpression; experiment: ERK signaling in HeLa cells stably expressing RAF; type: cell-based; conditions: 1hr
BRAF knockout MEF cells = experiment: p-MEK/p-ERK in RAF knockout MEF cells; type: cell-based, Mouse; conditions: 1hr
Summary of the method: (§5)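 Wild-type control MEFs and ARAF, BRAF or CRAF knockout MEFs (from a conditional RAF knockout line) were exposed 1 hr to increasing test compound concentrations. Western blot measured p-MEK, MEK, p-ERK and ERK. p-MEK/MEK and p-ERK/ERK were quantified by densitometry, normalized to untreated cells and plotted as response curves (mean±s.d.). Cellular experiments were repeated at least three times.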

CRAF knockout MEF cells = experiment: p-MEK/p-ERK in RAF knockout MEF cells; type: cell-based, Mouse; conditions: 1hr
Summary of the method: as §5

ARAF knockout MEF cells = experiment: p-MEK/p-ERK in RAF knockout MEF cells; type: cell-based, Mouse; conditions: 1hr
Summary of the method: as §5

[15] = system: RAF-null MEFs expressing ARAF; experiment: ERK signaling in RAF-null MEFs expressing one RAF isoform; type: cell-based, Mouse; conditions: 1hr
Summary of the method: (§6)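 RAF-less MEFs came from Araflox/lox;Braflox/lox;Craflox/lox;RERT ert/ert MEFs. Doxycycline-inducible wild-type ARAF, BRAF or CRAF was transduced retrovirally without 4-OHT and selected with puromycin/hygromycin. Cells were then infected with Adeno-Cre (MOI 100) and cultured in 1 uM 4-OHT plus 50 ng/ml doxycycline. GFP-positive cells were sorted after 2 weeks. Loss of endogenous RAF and induced expression were confirmed by genomic PCR and Western blot.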

[16] = system: RAF-null MEFs expressing BRAF; experiment: as above; type: cell-based, Mouse; conditions: 1hr
Summary of the method: as §6

[17] = system: RAF-null MEFs expressing CRAF; experiment: as above; type: cell-based, Mouse; conditions: 1hr
Summary of the method: as §6

[18] = system: Class 1 (BRAF V600 mutants) monomers (A375, SK-MEL-239 and MDST-8); experiment: ERK signaling in a panel of cell lines, 1 hour; type: cell-based
[19] = system: Class 2 BRAF mutants (SK-MEL-239 C4, SK-MEL-246, JVM-3, and 22RV1); experiment: ERK signaling in a panel of cell lines, 1 hour; type: cell-based
[20] = system: Class 3 mutants (H508 and H1666); experiment: ERK signaling in a panel of cell lines, 1 hour; type: cell-based
[21] = system: WT RAF driven by either WT or mutant RAS (A549, SK-MEL-285, BEAS-2B and melanocytes); experiment: ERK signaling in a panel of cell lines, 1 hour; type: cell-based
Summary of the method: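 Cells cultured as follows: SK-MEL-285 in RPMI with 10% FBS; BEAS-2B in BEBM medium; primary melanocytes in Dermal cell basal medium with melanocyte growth kit; A549 in DMEM with glutamine, antibiotics and 10% FBS. Pathway status read by Western blot for p-MEK1/2, p-ERK1/2, MEK1/2 and ERK1/2 (primary 1:1,000; HRP secondary 1:5,000). Cellular experiments repeated at least three times.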

[22] = Tolerability in nude mice; type: in vivo; conditions: doses up to 100mg/kg daily
[23] = PLX8394 concentration in tumor samples; type: in vivo, Mice; conditions: single dose of 50mg/kg (i.p.), A375 xenograft tumor tissue
Summary of the method: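 Melanoma xenograft tumours were collected at several time points after a single 50 mg/kg dose. Fresh tissue (50–150 mg) was snap-frozen in an ethanol–dry ice bath, homogenised and protein-precipitated. Samples were quantified by LC-MS/MS with an internal standard and a 15–50000 ng/mL calibration range. Standards were made by spiking untreated homogenate, and QC samples spanned the range.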

A375 Xenograft tumors = experiment: ERK pathway inhibition in A375 xenograft tumors after a single dose; type: in vivo, Mice; conditions: single dose of 50mg/kg
[24] = system: A375 cells with overexpression of BRAF V600E; experiment: A375 xenograft with doxycycline-induced BRAF V600E overexpression; type: in vivo, nude mice; conditions: vemurafenib 75mg/kg BID, PLX8394 50mg/kg BID
Summary of the method: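 A375 cells carrying a retroviral tet-regulated BRAF V600E or NRAS Q61K construct (kept in 50 ug/ml hygromycin and 0.2 ug/ml puromycin). 5 million cells were injected s.c. into nude mice fed doxycycline food. At 100 mm3, mice stayed on doxycycline food and received vehicle, reference RAF inhibitor 75 mg/kg BID or test compound 50 mg/kg BID. Tumour size was tracked (n=5; mean±s.d.; two-tailed unpaired t-test).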

[25] = system: BRAF K601E CRC PDX tumors; experiment: Colorectal cancer PDX model; type: in vivo, NSG mice; conditions: vemurafenib 75mg/kg BID, PLX8394 50mg/kg BID
BRAF G466V PDX tumors = experiment: Colorectal cancer PDX model; type: in vivo, NSG mice; conditions: Cetuximab 50 mg/kg IP twice weekly, vemurafenib 75 mg/kg BID, PLX8394 50 mg/kg BID

## O=C(c1c(F)ccc(NS(=O)(=O)N2CC[C@@H](F)C2)c1F)c1c[nH]c2ncc(-c3cnc(C4CC4)nc3)cc12 [PLX8394]
[1]
  IC75 of p-ERK in SK-MEL-239: 39 nM
[2]; 1 hr, p-ERK/total ERK by densitometry, calculated from the curves in Figure 1
  IC75 of p-ERK in SK-MEL-239 C4: 158 nM
[2]; SK-MEL-239 C4, 1 hr
  concentration that inhibits p61 dimers: 100~300 nM
[3]
  IC50: > 20000 nM
[4]
  IC50: > 20000 nM
[5]
  IC50: 100 to 300 nM
[5]; 1uM, 293H cells
  time to reduction in BRAF-containing dimers after drug treatment: ≤ 15 min
BRAF/CRAF dimers
  IC50: 100 to 300 nM
[6]
  IC50: 100 to 300 nM
[7]
  effect on full length CRAF dimer levels: no effect
[8]
  effect on truncated CRAF (Cat C) homodimer levels: no effect
[9]
  disruption of ARAF homo- or heterodimers: didn’t disrupt
[10]
  disruption of Class 2 BRAF mutant homodimers: disrupts
[11]
  disruption of Class 3 BRAF mutant heterodimers: disrupts
p61 BRAF V600E dimers
  doses required to inhibit p61 BRAF V600E dimers: 100 to 300 nM
p61 WT BRAF dimers
  doses required to inhibit p61 WT BRAF dimers: 300 to 1000 nM
BRAF V600E monomers
  doses required to inhibit BRAF V600E monomers: 30 to 100 nM
[12]
  effect on ERK signaling in cells with activated CRAF homodimers: activated ERK signaling
[13]
  effect on ERK signaling, BRAF overexpression: sensitized ERK signaling to inhibition
[14]
  effect on ERK signaling, CRAF overexpression: activated the pathway
BRAF knockout MEF cells
  effect on ERK signaling, BRAF knocked out: induced ERK signaling
CRAF knockout MEF cells
  effect on ERK signaling, CRAF-knockout: inhibited signaling
ARAF knockout MEF cells
  effect on ERK signaling, ARAF knockout: minimal effects
[15]
  effect on ERK signaling, cells expressing only ARAF: activated
[16]
  effect on ERK signaling, cells expressing only BRAF: inhibited
[17]
  effect on ERK signaling, cells expressing only CRAF: activated
[18]
  concentrations inhibiting ERK signaling driven by Class 1 monomers: 30 to 100 nM
[19]
  concentrations inhibiting ERK signaling in cells expressing Class 2 BRAF mutants: 100 to 1000 nM
[20]
  concentrations inhibiting Class 3 mutants driven signaling: 1 to 10 µM
[21]
  effect on ERK signaling in cells with WT RAF: almost no effect on ERK signaling or caused slight activation
[22]
  tolerability: well tolerated
[23]
  time of highest drug concentrations in melanoma xenografts: 7 h
A375 Xenograft tumors
  time of maximum inhibition of signaling after dosing: 2 to 7 h
  time of return of signaling to baseline: ≤ 24 h
[24]
  response of ERK signaling and tumor growth, BRAF V600E amplified: sensitive
[25]
  tumor growth response, single RAF inhibitor: partially inhibited
BRAF G466V PDX tumors
  response of ERK signaling and tumor growth: insensitive
